PHOSPHO1 inh – inhibitors of human PHOSPHO1 phosphatase. Q8TCT1. recombinant PHOSPHO1, absorbance phosphatase assay. inhibition, % at 13.3 µM. AID 1565. 290,000 tested, 1.1% active; in the data active = inhibition above about 60%
Target sequence (Q8TCT1 whole entry, looked up): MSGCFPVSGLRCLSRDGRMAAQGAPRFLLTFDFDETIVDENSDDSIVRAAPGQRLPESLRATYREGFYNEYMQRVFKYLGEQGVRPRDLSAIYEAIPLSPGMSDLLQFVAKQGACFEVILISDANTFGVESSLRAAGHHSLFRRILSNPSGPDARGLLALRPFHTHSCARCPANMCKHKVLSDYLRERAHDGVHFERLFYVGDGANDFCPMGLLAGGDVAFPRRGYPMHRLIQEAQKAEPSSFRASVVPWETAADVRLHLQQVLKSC
KCNK3 block – human KCNK3 channel inhibition, primary screen; O14649; CHO-KCNK3 thallium flux, FluxOR fluorescence; hits give low values; B-score at 10 µM; 340,000 tested, 0.84% active;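 active = B-score under library mean minus 4 SD, starting fluorescence ratio at most library mean plus 5 SD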;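 also: more negative B-score means stronger inhibition of thallium flux through KCNK3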
hERG rescue – shields human hERG channel from block by proarrhythmic agents | Q12809 | CHO-hERG, FluxOR thallium flux, dofetilide IC70 present | activation (rescue from dofetilide block), less the hit threshold, % at 10 µM | 310,000 tested, 0.51% active | AID 1511;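 active = activation above the mean of controls blocked by dofetilide plus 5 SD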;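 also: thallium influx through hERG after potassium depolarization seen as dye fluorescence rise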
KCNQ1 inh – blocks the human KCNQ1 potassium channel | CHO-K1 KCNQ1, FluxOR thallium flux fluorescence; hits give high values | B-score at 10 µM | 310,000 tested, 1.3% active;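 active = compounds whose thallium flux B-score, printed positive for inhibition, exceeds three library SD while starting fluorescence stays within three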;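 also: channel opened by potassium depolarization with thallium stimulus after 20 min compound exposure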
KCNQ1 pot – potentiates or activates the human KCNQ1 potassium channel; 310,000 tested, 0.35% active; B-score at 10 µM; CHO-K1 KCNQ1, thallium flux FluxOR fluorescence; hits give high values; P51787;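 active = fluorescence ratio B-score, a plate-corrected score, at least three library SD, with initial intensity B-score within 5 SD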
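Schedule – 37 °C overnight plating, 90-min dark dye load, 20-min compound pretreatment · System – stable KCNQ1 CHO-K1 line · Probe or stimulus – thallium- and potassium-containing depolarizing buffer · Measured by – kinetic FluxOR fluorescence, 10 s baseline plus 110 s post-stimulus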
KCNK9 block – blocks the human KCNK9 two-pore domain potassium channel. Q9NPC2. HEK293 KCNK9, FluxOR thallium flux fluorescence; hits give low values. B-score at 10 µM. 310,000 tested, 1.2% active. AID 488922;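 active = ratio B-score over 3 SD below the library mean, with starting fluorescence within 5 SD of its mean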;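 also: negative B-score means less thallium flux so channel inhibition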
Target sequence (Q9NPC2 whole entry, looked up, the tested form may be a part): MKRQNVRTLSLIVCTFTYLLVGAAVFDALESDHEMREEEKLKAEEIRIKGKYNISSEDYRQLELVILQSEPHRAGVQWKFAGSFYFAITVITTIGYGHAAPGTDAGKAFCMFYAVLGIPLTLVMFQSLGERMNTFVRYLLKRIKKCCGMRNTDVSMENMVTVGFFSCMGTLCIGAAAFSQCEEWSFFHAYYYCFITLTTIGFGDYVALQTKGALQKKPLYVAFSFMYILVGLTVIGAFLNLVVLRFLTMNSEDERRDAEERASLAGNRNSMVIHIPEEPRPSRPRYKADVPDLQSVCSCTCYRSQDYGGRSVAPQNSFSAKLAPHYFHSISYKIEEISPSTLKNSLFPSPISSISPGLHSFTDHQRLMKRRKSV
Large screens that a line does not name were inactive. An excerpt weighted towards active compounds, which were near 4% of everything screened.

O=C(Nn1c(O)c(C=C2N=c3ccccc3=N2)sc1=S)c1ccccc1Cl	PHOSPHO1 inh 79.4
COc1cc(NC(=O)Cn2cnc3c(nc4n3CCCCC4)c2=O)cc(OC)c1OC	PHOSPHO1 inh 75
CC[n+]1ccccc1/C=C/c1ccc(N(C)C)cc1	KCNQ1 inh 8
Cc1cc(C(=O)CSc2nnc(-c3ccncc3)n2-c2ccccc2)c(C)n1C	PHOSPHO1 inh 76.6
O=c1c2ccccc2[nH]c(=S)n1C1CCCCC1	hERG rescue 9.3, KCNQ1 pot 9
Oc1ccc2ccccc2c1/C=N/Nc1nnc(-c2ncc[nH]2)c2ccccc12	KCNQ1 inh 8
CC1CCN(c2oc(-c3ccco3)nc2S(=O)(=O)c2ccccc2)CC1	none
Cc1ccc(Nc2nc(-c3ccccc3)cs2)nc1	none
CCCOC(=O)C1[C@H]2C(=O)N(C(C)c3ccc(OC)cc3)C[C@]23C=C[C@H]1O3 (stereo partly specified)	none
CN(Cc1nc2ccccc2c(=O)[nH]1)Cc1nc2ccsc2c(=O)[nH]1	none
O=CC1=C(c2ccccc2)Oc2ccccc2O1	KCNQ1 inh 6
Cc1nc(N2CCN(c3ccccn3)CC2)c2c(C)c(C(=O)Nc3c(C)cc(Br)cc3C)sc2n1	none
CSc1nc2c(c(=O)[nH]1)C(c1ccc(F)cc1)CC(=O)N2 (stereo unspecified)	hERG rescue 12
O=C(CSc1ccc(Cl)cc1)NC1CCCc2ccccc21 (stereo unspecified)	none
O=C(CN(CC1CCCO1)C(=O)CNS(=O)(=O)c1ccccc1)NCc1ccco1 (stereo unspecified)	hERG rescue 7.2
CCCCCOc1ccc(C(=O)NC(CCC)C(=O)O)cc1 (stereo unspecified)	none
Cc1nnc(NC(=O)C2CCCN(S(=O)(=O)c3ccccc3C(F)(F)F)C2)s1 (stereo unspecified)	hERG rescue 15
O=C(NC(=S)Nc1ccc(C(F)(F)F)cc1)c1csnn1	hERG rescue 56, KCNQ1 pot 141
CC(C)C(C)NC(=O)COc1ccc(S(=O)(=O)N2CCOCC2)cc1[N+](=O)[O-] (stereo unspecified)	none
Cc1ccccc1-c1cc(C(=O)N/N=C/c2cccnc2)c2ccccc2n1	PHOSPHO1 inh 66
S=c1[nH]nc(-c2ccccc2)n1Cc1ccccc1	PHOSPHO1 inh 105
Cc1ccccc1Oc1ncnc2sccc12	none
CC1CCN(C(=S)NCCc2ccccc2)CC1	PHOSPHO1 inh 88.1
Cc1ccc(/C=C/c2ccc(N(C)C)cc2)[n+](C)c1	KCNQ1 inh 9
CCCOC1CCCN(C(=O)c2cc(COc3ccc(-n4cncn4)cc3)on2)C1 (stereo unspecified)	none
COc1ccc(C(c2c(NC(=O)c3ccco3)sc(C)c2C)N2CCOCC2)cc1OC (stereo unspecified)	KCNK3 block -9.7 (no result: PHOSPHO1 inh, hERG rescue, KCNQ1 inh, KCNQ1 pot, KCNK9 block)
CC(=O)c1cccc(N=c2scc(-c3ccc(S(=O)(=O)N4CCOCC4)cc3)n2CCO)c1	KCNQ1 inh 7
Cc1cc(C(=O)CSc2nnc(-c3ccccc3)n2-c2ccccc2)c(C)n1-c1ncn[nH]1	PHOSPHO1 inh 75.3
CCn1c(COc2ccc(Cl)cc2)nnc1SCc1nc2ccccc2[nH]1	PHOSPHO1 inh 91
CCN(CC)CCN(C(=O)c1cc2ccccc2cc1OC)c1nc2ccc(OC)cc2s1	KCNQ1 inh 9
CCC(=O)Nc1ccc(S(=O)(=O)c2ccc(NC(=O)CC)cc2)cc1	none
CN(Cc1ccccc1)C(NC(=O)c1ccco1)C(Cl)(Cl)Cl (stereo unspecified)	none
Cc1ccccc1C(=O)Nc1ccc(Cl)cn1	none
O=S(=O)(c1cccs1)N1CCCc2cccc(O)c21	none
OC(c1ccccc1)(C1CCCCC1)C(CN1CCOCC1)c1ccccc1 (stereo unspecified)	KCNQ1 inh 6
N#C/C(=C(/O)CCl)c1nc(-c2ccccc2)cs1	none
CCOC(=O)c1cc(-c2nnc(-c3ccc(Oc4ccccc4)cc3)o2)c(C)nc1C	KCNK3 block -10
CCn1nc(NS(=O)(=O)c2ccccc2[N+](=O)[O-])c2cc3cccc(C)c3nc21	none
N#CCSc1nc2c(sc(=S)n2Cc2ccco2)c(=O)n1-c1ccc(F)cc1	none
CCOC(=O)c1oc2ccccc2c1NC(=O)c1ccc2c(c1)OCO2	none
COc1ccccc1COC(=O)c1cccc(S(=O)(=O)N2CCCC2)c1	KCNK3 block -9.6 (no result: PHOSPHO1 inh, hERG rescue, KCNQ1 inh, KCNQ1 pot, KCNK9 block)
CCOc1ccc(-n2cnc3sc(C)c(C)c3c2=O)cc1	hERG rescue 5.6
CCSc1nc2ccccc2n1Cc1ccccc1F	none
COc1ccccc1C(=O)COC(=O)c1cccc(S(=O)(=O)N2CCCC2)c1	none
CCOC(=O)C(=O)Nc1nnc(COc2ccccc2)s1	none
COC(=O)c1c(NC(=O)COC(=O)c2ccc(Cl)cc2[N+](=O)[O-])sc2c1CCCCC2	none
Cc1cccc(-n2c(-c3ccco3)n[nH]c2=S)c1	none
O=C(CSc1n[nH]c(-c2ccccc2)n1)NC(=O)NCc1ccco1	PHOSPHO1 inh 88
CCn1c(-c2c[nH]c3ccccc23)n[nH]c1=S	PHOSPHO1 inh 79
CCOC(=O)C1C(=O)CC(C)(O)C(C(=O)OCC)C1c1ccc(NC(C)=O)cc1 (stereo unspecified)	none
Cc1nn2c(c1-c1ccc(Cl)cc1)N=C(c1ccco1)CC2c1ccccc1 (stereo unspecified)	KCNQ1 inh 7, KCNK9 block -6.68
Cc1ccc(C(=O)NNC(=S)NC(=O)c2ccccc2)cc1	hERG rescue 23, KCNQ1 pot 8 (no result: PHOSPHO1 inh)
O=C(NC1CCCC1)c1ccc(Br)o1	hERG rescue 4.6
CCOc1ccc(-c2csc3ncn(-c4ccc(OC)cc4)c(=O)c23)cc1	hERG rescue 4.7
C=CCn1c(SCc2nc3ccccc3[nH]2)nnc1-c1ccc(OC)cc1	PHOSPHO1 inh 91
Cc1ccc2c(c1C)NC(C(=O)O)C1CC=CC21 (stereo unspecified)	PHOSPHO1 inh 62
CC(=O)c1cccc(N(CC(=O)Nc2ccc(S(=O)(=O)N3CCOCC3)cc2)S(C)(=O)=O)c1	none
CC1(C)C(C=C(Cl)Cl)C1C(=O)OCc1cccc(Oc2ccccc2)c1 (stereo unspecified)	none (no result: PHOSPHO1 inh, hERG rescue, KCNQ1 inh, KCNQ1 pot, KCNK9 block)
COC(=O)C1=NN(C(=O)c2ccc(Cl)cc2)C(O)(c2ccccc2)C1 (stereo unspecified)	hERG rescue 38, KCNQ1 pot 39
O=C(CSc1ncnc2c(-c3ccc(Cl)cc3)nsc12)c1ccccc1	PHOSPHO1 inh 73
Cc1ccc(OCc2nnc(SCC(=O)c3ccccc3)n2Cc2ccco2)cc1	PHOSPHO1 inh 92.1
Cn1c(=O)n(CCc2ccccc2)c(=O)c2c1nc1n2CCCN1CCc1ccccc1	none
CCN1C(=O)/C(=C/c2cn(-c3ccccc3)nc2-c2cccnc2)SC1=S	KCNK3 block -10 (no result: PHOSPHO1 inh, hERG rescue, KCNQ1 inh, KCNQ1 pot, KCNK9 block)
Cc1nn(C)cc1CNC(=O)c1cnn2c(C(F)F)cc(C3CC3)nc12	none

Compound activity from PubChem.
